# In ChEMBL document CHEMBL1124172 (J Med Chem, 1988):
# The source made the active and inactive calls. The rule behind the calls is not given here.
# How the values were obtained:
# [1] = test system: Mus musculus; assay: In vivo antitumor activity against P388 Lymphocytic Leukemia measured as Survivors on day 5 at 375 mg/kg; 6/6; assay type: functional
# [2] = test system: Mus musculus; assay: In vivo antitumor activity against P388 Lymphocytic Leukemia in mice at 1500 mg/kg expressed as T/C value; assay type: functional
# [3] = test system: A204; assay: In vitro cytotoxicity against human A204 Rhabdomyosarcoma cell line; assay type: functional, cell-based
# Procedure, shortened: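 A204 human rhabdomyosarcoma soft-agarose colony assay. 10^4 trypsin/EDTA-dissociated cells in 0.3% agarose over a 0.5% agarose base, in DMEM with 10% FCS, at 37 °C and 5% CO2. Compound was applied in an upper medium layer on day 1 for 24 h, then washed out. Colonies >60 µm were counted after 7–9 days by tetrazolium stain and image analysis. Quadruplicates with vehicle controls, at least four concentrations up to 100 or 1000 µg/mL. IC50 from a monoexponential least-squares fit over at least three preparations, mean ± SE.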
# [4] = test system: Mus musculus; assay: In vivo antitumor activity against P388 Lymphocytic Leukemia in mice at 375 mg/kg expressed as T/C value
# [5] = test system: Mus musculus; assay: In vivo antitumor activity against P388 Lymphocytic Leukemia in mice at 750 mg/kg expressed as T/C value; assay type: functional
# [6] = test system: Mus musculus; assay: In vivo antitumor activity against P388 Lymphocytic Leukemia measured as Survivors on day 5 at 187.5 mg/kg; 6/6; assay type: functional
# [7] = test system: Mus musculus; assay: In vivo antitumor activity against P388 Lymphocytic Leukemia measured as Survivors on day 5 at 750 mg/kg; 6/6; assay type: functional
# [8] = test system: Mus musculus; assay: In vivo antitumor activity against P388 Lymphocytic Leukemia in mice at 187.5 mg/kg expressed as T/C value; assay type: functional
# [9] = test system: Mus musculus; assay: In vivo antitumor activity against P388 Lymphocytic Leukemia measured as Survivors on day 5 at 1500 mg/kg; 6/6; assay type: functional
# [10] = test system: Mus musculus; assay: In vivo antitumor activity against P388 Lymphocytic Leukemia measured as Survivors on day 5 at 11.50 mg/kg; 6/6; assay type: functional; details: dose 11.5 mg/kg
# [11] = test system: Mus musculus; assay: In vivo antitumor activity against P388 Lymphocytic Leukemia measured as Survivors on day 5 at 46 mg/kg; 6/6; assay type: functional
# [12] = test system: Mus musculus; assay: In vivo antitumor activity against P388 Lymphocytic Leukemia measured as Survivors on day 5 at 23 mg/kg; 6/6; assay type: functional
# [13] = test system: Mus musculus; assay: Weight difference when tested in vivo for antitumor activity against P388 Lymphocytic Leukemia; assay type: functional
# [14] = test system: Mus musculus; assay: In vivo antitumor activity against P388 Lymphocytic Leukemia in mice at 46 mg/kg expressed as T/C value; assay type: functional
# [15] = test system: Mus musculus; assay: In vivo antitumor activity against P388 Lymphocytic Leukemia in mice at 92 mg/kg expressed as T/C value; assay type: functional
# [16] = test system: Mus musculus; assay: In vivo antitumor activity against P388 Lymphocytic Leukemia in mice at 11.50 mg/kg expressed as T/C value; assay type: functional; details: dose 11.5 mg/kg
# [17] = test system: Mus musculus; assay: In vivo antitumor activity against P388 Lymphocytic Leukemia measured as Survivors on day 5 at 92 mg/kg; 6/6; assay type: functional
# [18] = test system: Mus musculus; assay: In vivo antitumor activity against P388 Lymphocytic Leukemia in mice at 23 mg/kg expressed as T/C value; assay type: functional
# [19] = test system: Mus musculus; assay: In vivo antitumor activity against P388 Lymphocytic Leukemia measured as survivors on day 5 at 325 mg/kg (repeat); 0/6; assay type: functional
# [20] = test system: Mus musculus; assay: In vivo antitumor activity against P388 Lymphocytic Leukemia measured as Survivors on day 5 at 325 mg/kg; 0/6; assay type: functional
# [21] = test system: Mus musculus; assay: In vivo antitumor activity against P388 Lymphocytic Leukemia measured as Survivors on day 5 at 162.50 mg/kg; 6/6; assay type: functional; details: dose 162.5 mg/kg
# [22] = test system: P388; assay: Weight difference when tested in vivo for antitumor activity against P388 Lymphocytic Leukemia; weight difference expressed as (T-C); assay type: functional, Mus musculus
# [23] = test system: Mus musculus; assay: In vivo antitumor activity against P388 Lymphocytic Leukemia measured as survivors on day 5 at 162.50 mg/kg (repeat); 6/6; assay type: functional; details: dose 162.5 mg/kg
# [24] = test system: Mus musculus; assay: In vivo antitumor activity against P388 Lymphocytic Leukemia in mice at 81.25 mg/kg expressed as T/C value (repeat); assay type: functional
# [25] = test system: Mus musculus; assay: In vivo antitumor activity against P388 Lymphocytic Leukemia in mice expressed as T/C value; Toxic
# [26] = test system: Mus musculus; assay: In vivo antitumor activity against P388 Lymphocytic Leukemia in mice at 325 mg/kg expressed as T/C value); Toxic; assay type: toxicity, organism-based; design: dose 325 mg/kg
# [27] = test system: Mus musculus; assay: In vivo antitumor activity against P388 Lymphocytic Leukemia in mice at 162.50 mg/kg expressed as T/C value; assay type: functional; details: dose 162.5 mg/kg
# [28] = test system: Mus musculus; assay: In vivo antitumor activity against P388 Lymphocytic Leukemia measured as Survivors on day 5 at 650 mg/kg; 0/6; assay type: functional
# [29] = test system: Mus musculus; assay: In vivo antitumor activity against P388 Lymphocytic Leukemia measured as Survivors on day 5 at 1300 mg/kg; 0/6; assay type: functional
# [30] = test system: Mus musculus; assay: Weight difference when tested in vivo for antitumor activity against P388 Lymphocytic Leukemia; weight difference expressed as (T-C); Not active; assay type: functional, organism-based
# [31] = test system: Mus musculus; assay: In vivo antitumor activity against P388 Lymphocytic Leukemia in mice at 1300 mg/kg expressed as T/C value; Toxic; assay type: toxicity, organism-based; design: dose 1300 mg/kg
# [32] = test system: Mus musculus; assay: In vivo antitumor activity against P388 Lymphocytic Leukemia measured as survivors on day 5 at 81.25 mg/kg (repeat); 6/6; assay type: functional
# [33] = test system: Mus musculus; assay: In vivo antitumor activity against P388 Lymphocytic Leukemia in mice at 162.5 mg/kg expressed as T/C value(repeat); assay type: functional
# [34] = test system: Mus musculus; assay: In vivo antitumor activity against P388 Lymphocytic Leukemia in mice at 40.60 mg/kg expressed as T/C value (repeat); assay type: functional; details: dose 40.6 mg/kg
# [35] = test system: Mus musculus; assay: In vivo antitumor activity against P388 Lymphocytic Leukemia in mice at 650 mg/kg expressed as T/C value; Toxic; assay type: toxicity, organism-based; design: dose 650 mg/kg
# [36] = test system: Mus musculus; assay: In vivo antitumor activity against P388 Lymphocytic Leukemia measured as survivors on day 5 at 40.60 mg/kg (repeat); 6/6; assay type: functional; details: dose 40.6 mg/kg
smiles,measurement,setting,value
CC(C)C(O)(C(=O)OCC1CC[N+]2([O-])CC[C@@H](O)[C@@H]12)C(C)O (some centres undefined),Survivors,[1],6
same,T/C,[2],106%
same,IC50,[3],320 µg/mL
same,T/C,[4],106%
same,T/C,[5],95%
same,Survivors,[6],6
same,Survivors,[7],6
same,T/C,[8],94%
same,Survivors,[9],6
CC(C)C(O)(C(=O)O[C@@H]1CCN2CC[C@H](CO)[C@H]12)C(C)O (some centres undefined),Survivors,[10],6
same,Survivors,[11],6
same,Survivors,[12],6
same,Weight difference,[13],-1.2
same,T/C,[14],105%
same,T/C,[15],98%
same,T/C,[16],111%
same,Survivors,[17],6
same,T/C,[18],107%
CC(C)C(O)(C(=O)OCC1CCN2CC[C@@H](O)[C@@H]12)C(C)O (some centres undefined),Survivors,[19],0
same,Survivors,[20],0
same,Survivors,[21],6
same,Weight difference,[22],0.5
same,Survivors,[23],6
same,T/C,[24],102%
same,T/C,[25],Toxic
same,IC50,[3],400 µg/mL
same,T/C,[26],Toxic
same,T/C,[27],92%
same,Survivors,[28],0
same,Survivors,[29],0
same,Weight difference,[30],inactive
same,T/C,[31],Toxic
same,Survivors,[32],6
same,T/C,[33],98%
same,T/C,[34],96%
same,T/C,[35],Toxic
same,Survivors,[36],6
CC1C(=O)O[C@@H]2CCN3CC=C(COC(=O)C(C)(O)C1(C)O)[C@H]23 (some centres undefined),IC50,[3],316 µg/mL
CC(C)C(O)(C(=O)OCC1=CCN2CC[C@@H](O)[C@@H]12)C(C)O (some centres undefined) [INDICINE],IC50,[3],34 µg/mL
